Rows were chosen to be rich in hits. Some 3.1% of all compounds tested hit in one or more screens of this group.
KCNQ1 inh: human KCNQ1 channel inhibition; P51787; B-score at 10 µM; actives 1.3% (n = 310,000); CHO-K1 KCNQ1, FluxOR thallium flux fluorescence; active compounds read high;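 active = compounds whose thallium flux B-score, printed positive for inhibition, exceeds three library SD while starting fluorescence stays within three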;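 note: channel opened by potassium depolarization with thallium stimulus after 20 min compound exposure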
KCNQ1 act: human KCNQ1 channel potentiation or activation. CHO-K1 KCNQ1, thallium flux FluxOR fluorescence; active compounds read high. B-score at 10 µM. actives 0.35% (n = 310,000). AID 2648;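 active = fluorescence ratio B-score, a plate-corrected score, at least three library SD, with initial intensity B-score within 5 SD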
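assay system = KCNQ1-transfected CHO-K1 cells | medium = assay buffer with matched DMSO | probe or stimulus = depolarizing K+/Tl+ stimulus, K2SO4 and Tl2SO4 each 12.5 mM in 5x stock | dosing = single dose | incubation = dye 90 min, compound 20 min, room temperature | detection = kinetic FluxOR fluorescence, 10 s baseline plus 110 s post-stimulus | evaluation = ratio B score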
KCNK9 block: human KCNK9 channel inhibition; Q9NPC2; actives 1.2% (n = 310,000); B-score at 10 µM; HEK293 KCNK9, FluxOR thallium flux fluorescence; active compounds read low;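 active = ratio B-score over 3 SD below the library mean, with starting fluorescence within 5 SD of its mean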;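 note: negative B-score means less thallium flux so channel inhibition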
Target sequence (Q9NPC2 whole entry, looked up): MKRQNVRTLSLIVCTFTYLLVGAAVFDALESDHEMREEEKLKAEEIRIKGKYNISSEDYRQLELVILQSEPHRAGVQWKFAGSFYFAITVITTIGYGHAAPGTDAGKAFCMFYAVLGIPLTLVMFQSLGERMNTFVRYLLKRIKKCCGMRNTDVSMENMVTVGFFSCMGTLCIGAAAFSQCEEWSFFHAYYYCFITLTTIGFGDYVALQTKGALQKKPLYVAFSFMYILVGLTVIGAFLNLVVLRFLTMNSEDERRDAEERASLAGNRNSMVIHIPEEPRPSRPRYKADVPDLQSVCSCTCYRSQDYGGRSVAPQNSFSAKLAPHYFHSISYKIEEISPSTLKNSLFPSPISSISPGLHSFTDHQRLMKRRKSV
KCNK3 inh: human KCNK3 channel inhibition, primary screen; CHO-KCNK3 thallium flux, FluxOR fluorescence; active compounds read low; O14649; B-score at 10 µM; actives 0.84% (n = 340,000);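 active = B-score under library mean minus 4 SD, starting fluorescence ratio at most library mean plus 5 SD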;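 note: more negative B-score means stronger inhibition of thallium flux through KCNK3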
hERG protect: shields human hERG channel from block by proarrhythmic agents; Q12809; CHO-hERG, FluxOR thallium flux, dofetilide IC70 present; activation (rescue from dofetilide block), less the hit threshold, % at 10 µM; actives 0.51% (n = 310,000); AID 1511;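 active = activation above the mean of controls blocked by dofetilide plus 5 SD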;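 note: thallium influx through hERG after potassium depolarization seen as dye fluorescence rise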
KCNQ1 block val: reconfirmed blocker of the human KCNQ1 potassium channel | shares compounds with KCNQ1 inh | KCNQ1 cell line, FluxOR thallium flux fluorescence | inhibition, % at 10 µM | actives 93% (n = 1,600);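 active = primary screen active, with duplicate mean exceeding buffer control mean plus 3 SD of buffer wells, cut at about 28% in these data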;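 note: 0% = buffer control ratio and 100% = XE991 inhibitor control ratio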
CHO Tl flux: activity in parental CHO cells lacking KCNQ1 | shares compounds with KCNQ1 inh | parental CHO-K1, FluxOR thallium flux fluorescence ratio; active compounds read low; zero means no signal rise above baseline | fluorescence ratio (Tl flux) at 10 µM | actives 21% (n = 1,600);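 active = mean of duplicate thallium-flux fluorescence ratios in parental host cells more than 5 SD below the buffer control mean, cut at about 0.38 in these data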;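 note: ratio is peak minus minimum fluorescence divided by baseline fluorescence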
KCNQ1 APC inh: confirmation of human KCNQ1 potassium channel inhibitors by electrophysiology; actives 20% (n = 490); KCNQ1-CHO cells, automated patch clamp current; calls only at 10 µM; shares compounds with KCNQ1 inh; AID 624120;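 active = KCNQ1 current drop exceeding 3 SD of negative control wells, seen in both duplicate runs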;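 note: steady state current during a 2 s step from -80 to +40 mV; negative values mean current inhibition and positive values mean potentiation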
KCNQ2 spec: selectivity of KCNQ1 inhibitors: inhibition of rat KCNQ2 channel. shares compounds with KCNQ1 inh. KCNQ2 cells, FluxOR thallium flux fluorescence. inhibition, % at 10 µM. actives 71% (n = 1,600). AID 651746;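 active = mean percent inhibition of the KCNQ2 thallium signal more than 5 SD above the buffer-only control wells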;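 note: KCNQ2 expressed in CHO cells; 0% = buffer control wells and 100% = XE-991 inhibitor control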
KCNQ1-KCNE1 inh: human KCNQ1/KCNE1 inhibition in KCNQ1 specificity screen; KCNQ1/KCNE1 cells, FluxOR thallium flux fluorescence; actives 77% (n = 1,600); inhibition, % at 10 µM; AID 652147; shares compounds with KCNQ1 inh;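 active = mean percent inhibition of duplicate wells above the buffer-only control mean plus 3 SD of those controls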;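 note: 0% = buffer only wells and 100% = XE-991 inhibitor control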
The depositor's hits bear a star; i = inactive; . = not tested or not shown; + = active, no number.

SMILES	KCNQ1 inh	KCNQ1 act	KCNK9 block	KCNK3 inh	hERG protect	KCNQ1 block val	CHO Tl flux	KCNQ1 APC inh	KCNQ2 spec	KCNQ1-KCNE1 inh
O=C(CN1CCOCC1)Nc1nc(-c2ccc(Cl)cc2)cs1	6*	i	i	i	-14	56*	0.53	.	i	60%*
CCc1c(C)nc2nc(SCc3ccccc3Cl)[nH]n2c1=O	9*	i	i	i	-12	85*	0.48	.	69%*	34%*
CN(C)S(=O)(=O)c1ccc(N2CCCC2)c(C(=O)Nc2ccccc2N2CCOCC2)c1	.	.	.	i	.	.	.	.	.	.
O=S(=O)(/C=C/C=C/S(=O)(=O)c1ccccc1)c1ccccc1	.	.	.	i	.	.	.	.	.	.
CSCCC(NC(=O)COc1ccccc1)C(=O)N(C)Cc1cccc(F)c1 (configuration not stated)	.	.	.	i	.	.	.	.	.	.
S=C(NCc1ccc(Cl)cc1)Nc1ccncc1	11*	i	i	i	-21	144*	0.44	+	98%*	136%*
CC(=O)Nc1ccc(Oc2cc(C#N)c(C#N)cc2N2CCOCC2)cc1	i	i	i	i	-9	.	.	.	.	.
O=C(N/C=C/c1ccccc1)Nc1ccc(Cl)cc1	7*	i	i	i	-5	62*	0.48	.	64%*	i
CCN(CC(=O)Nc1ccc(OC)cc1)C(=O)c1ccc2c(=O)n3c(nc2c1)CCC3	.	.	.	i	.	.	.	.	.	.
O=C(NC1CCCC1)c1n[nH]c2ccccc12	i	i	i	i	-14	.	.	.	.	.
Oc1cc2ccccc2cc1-c1n[nH]c(=S)o1	7*	i	i	i	-10	0	0.63	.	i	i
CC(C)(CC(=O)O)CC(=O)Nc1ccc2c(c1)ncn2CCc1ccccc1	i	i	i	i	-3	.	.	.	.	.
CC1Sc2ccc(S(=O)(=O)N3CCC(C(=O)NCC(C)c4ccccc4)CC3)cc2NC1=O (configuration not stated)	7*	i	i	i	-11	56*	0.53	.	i	i
Cc1ccc(F)cc1NCC(=O)Nc1ccc(Br)cc1	8*	i	i	i	-17	70*	0.49	.	99%*	78%*
CN(C(=O)c1cccc(NC(=O)Cc2ccc(NC(=O)C3CCN(C(=O)C4CC4)CC3)cc2)c1)C1CCCCC1	.	.	.	i	.	.	.	.	.	.
Cc1cc(C(=O)OCc2nnc(-c3ccccc3)o2)c(C)n1-c1ccccc1	10*	i	i	i	-8	132*	0.33*	.	108%*	173%*
O=C(CN1CCCc2ccccc21)N/N=C/c1ccccc1	i	i	i	i	-7	.	.	.	.	.
S=C(NCc1ccc(Cl)cc1Cl)NC1CCCCC1	7*	i	i	i	-15	152*	0.46	+	65%*	i
CC(C)OC(=O)CSc1nc2c(c(C3CC=CCC3)c1C#N)CCC2 (configuration not stated)	10*	i	i	i	-8	96*	0.38*	.	132%*	106%*
Cc1cccc(N2C(=O)c3cccc4c(N)ccc(c34)C2=O)c1	23*	i	i	i	-51	+	0.0085*	.	i	i
Cc1ccc(NC(=O)c2cccc(C(=O)Nc3ccc(C)c(C)c3)n2)cc1C	8*	i	i	i	-12	0	0.44	.	104%*	36%*
CCSc1ccccc1C(=O)N1CCC2(CC1)CC(=O)c1ccccc1O2	i	i	i	i	-13	.	.	.	.	.
CN1CCN(S(=O)(=O)c2cccc(C(=O)Nc3nc(-c4ccccc4)cs3)c2)CC1	i	i	i	i	-18	.	.	.	.	.
COc1ccccc1CNC(=O)c1cccc(S(=O)(=O)N2CCCC2)c1	.	.	.	i	.	.	.	.	.	.
COc1ccc(/C=N/NC(=O)CCn2nc(C)cc2C)cc1	i	i	i	i	-10	.	.	.	.	.
SMILES	KCNQ1 inh	KCNQ1 act	KCNK9 block	KCNK3 inh	hERG protect	KCNQ1 block val	CHO Tl flux	KCNQ1 APC inh	KCNQ2 spec	KCNQ1-KCNE1 inh
COc1cccc(CSc2nccn2C)c1	i	i	i	i	-3	.	.	.	.	.
CCOc1ccccc1NC(=O)C(=O)N/N=C/c1cc(Br)ccc1O	i	i	i	i	-17	.	.	.	.	.
COc1ccc2noc3c2c1C(=O)c1ccccc1-3	23*	i	i	i	-50	+	0.0045*	.	i	i
CC(C)C(=O)NC(=S)Nc1ccc(S(=O)(=O)N(C)Cc2ccccc2)cc1	11*	i	i	i	-9	117*	0.42	i	104%*	196%*
NC(=O)C1CCN(c2oc(/C=C/c3ccccc3)nc2S(=O)(=O)c2ccccc2)CC1	i	i	i	i	-7	.	.	.	.	.
O=C(COc1ccccc1)Nc1ccccc1F	i	i	i	i	0	.	.	.	.	.
COc1cccc(C(=O)NC(C)c2cccc3ccccc23)c1OC (configuration not stated)	i	i	i	i	-10	.	.	.	.	.
c1ccc(Nc2nc(NCC3CCCO3)c3ccccc3n2)cc1 (configuration not stated)	12*	i	i	-10*	-26	128*	0.4	+	116%*	150%*
COc1ccc2ncccc2c1Cc1c(OC)ccc2ncccc12	.	.	.	i	.	.	.	.	.	.
CCOC(=O)COc1nc(-c2ccc(C)cc2)cc(-c2ccco2)c1C#N	i	i	i	i	-7	.	.	.	.	.
Cc1nc(Sc2ccccc2)c(C#N)cc1-c1ccccc1	6*	i	i	i	-17	95*	0.42	+	105%*	136%*
COc1ccc2nc(C)cc(NCc3ccc(F)cc3)c2c1	7*	i	-6.9*	i	-18	88*	0.42	i	i	124%*
Nc1ncnc2c1ncn2-c1ccccc1Cl	.	.	.	i	.	.	.	.	.	.
CCOC(=O)c1c(C)nc2ccc(Cl)cc2c1-c1ccccc1	7*	i	i	i	-10	122*	0.49	i	117%*	154%*

High-throughput results: PubChem BioAssay, Johns Hopkins Ion Channel Center
